Data as given in ChEMBL document CHEMBL1135583, “Activity of bisphosphonates against Trypanosoma brucei rhodesiense” (J Med Chem, 2002).

Assays:
[1] = test system: Trypanosoma brucei rhodesiense; experiment: In vitro growth inhibition of bloodstream-form Trypanosoma brucei rhodesiense Trypomastigotes; assay type: functional, organism-based
In short: (§1)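 Bloodstream-form T. b. rhodesiense trypomastigotes, strain STIB 900, grown in vitro with the bisphosphonate. IC50 taken as the drug concentration that cuts parasite proliferation by 50%.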

[2] = 50% lethal dose for inhibition of KB cells growth; assay type: cell-based; conditions: human, read-out: LD50 (the source's name)
In short: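 KB cell line growth measured over a dose-response series by the Alamar blue method. The LD50 is the concentration lethal to 50% of KB cells. The highest level tested was 300 μg/mL; ">" means no inhibition at that level.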

[3] = Therapeutic index measured as the ratio of LD50 (KB cells) to IC50 (T.b. rhodesiense); assay type: cell-based; conditions: trypanosoma brucei rhodesiense, KB cells versus T. b. rhodesiense; read-out: TI
In short: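 KB cell growth inhibition measured by Alamar blue to give LD50, the dose lethal to 50% of cells; highest level tested 300 μg/mL. Index computed as LD50 (KB cells) / IC50 (T. b. rhodesiense).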

[4] = test system: Trypanosoma brucei rhodesiense; experiment: Predicted pIC50 against Trypomastigotes Brucei rhodesiense.; assay type: functional, organism-based
In short: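 QSAR prediction from a bisphosphonate training set. Structures geometry-optimized by steepest-descent, conjugate-gradient and Newton–Raphson minimization with no internal constraints. Each molecule aligned by rms fit of its P–C–P backbone to the lowest-energy conformer of the template. Models validated by leave-one-out cross-validation.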

[5] = test system: Trypanosoma brucei rhodesiense; experiment: Log IC50 brucei Trypomastigotes; assay type: functional, organism-based; in short: as §1
[6] = test system: Trypanosoma brucei rhodesiense; experiment: Percent inhibition of Trypanosoma brucei rhodesiense at 27.85 uM of risedronate along with GPP; assay type: functional
[7] = test system: Trypanosoma brucei rhodesiense; experiment: In vitro growth inhibition of Trypanosoma brucei rhodesiense (risedronate + GPP); assay type: functional, organism-based
[8] = test system: Trypanosoma brucei rhodesiense; experiment: Percent inhibition of Trypanosoma brucei rhodesiense at 1.03 uM of risedronate along with GPP; assay type: functional
[9] = test system: Trypanosoma brucei rhodesiense; experiment: Percent inhibition of Trypanosoma brucei rhodesiense at 9.27 uM of risedronate along with GPP; assay type: functional
[10] = test system: Trypanosoma brucei rhodesiense; experiment: Percent inhibition of Trypanosoma brucei rhodesiense at 83.54 uM of risedronate along with GPP; assay type: functional
[11] = test system: Trypanosoma brucei rhodesiense; experiment: Percent inhibition of Trypanosoma brucei rhodesiense at 3.09 uM of risedronate along with GPP; assay type: functional
In short: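 Rescue assay with bloodstream-form trypomastigotes (strain STIB900) seeded at 1 × 10^5/mL in HMI-18 medium with 20% HIFCS. Bisphosphonate was given as three-fold serial dilutions from 83.5 μM, in triplicate. Geranyl pyrophosphate was added at a final 12.5 μg/mL. Plates were incubated for 72 h at 37 °C in 5% CO2-air, then Alamar Blue was added for 4 h and fluorescence read at 530/585 nm.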

[12] = test system: Trypanosoma brucei rhodesiense; experiment: In vitro rescue of growth inhibition of Trypanosoma brucei rhodesiense [risedronate + farnesol(12.5 ug/mL)]; assay type: functional, organism-based
[13] = test system: Trypanosoma brucei rhodesiense; experiment: In vitro rescue of growth inhibition of Trypanosoma uM of risedronate along with farnesol (12.5 ug/mL); assay type: functional
[14] = test system: Trypanosoma brucei rhodesiense; experiment: Percent inhibition of Trypanosoma brucei rhodesiense at 27.85 uM of risedronate along with FPP; assay type: functional
[15] = test system: Trypanosoma brucei rhodesiense; experiment: In vitro growth inhibition of Trypanosoma brucei rhodesiense (risedronate + FPP); assay type: functional, organism-based
[16] = test system: Trypanosoma brucei rhodesiense; experiment: Percent inhibition of Trypanosoma brucei rhodesiense at 9.27 uM of risedronate along with FPP; assay type: functional
[17] = test system: Trypanosoma brucei rhodesiense; experiment: Percent inhibition of Trypanosoma brucei rhodesiense at 83.54 uM of risedronate along with FPP; assay type: functional
[18] = test system: Trypanosoma brucei rhodesiense; experiment: 50% inhibitory concentration against Trypanosoma brucei rhodesiense; assay type: functional, organism-based; in short: as §1
[19] = test system: Trypanosoma brucei rhodesiense; experiment: (§2) In vitro rescue of growth inhibition of Trypanosoma uM of compound; assay type: functional
[20] = test system: Trypanosoma brucei rhodesiense; experiment: as §2; assay type: functional; remark: listed apart in the source
[21] = test system: Trypanosoma brucei rhodesiense; experiment: as §2; assay type: functional; remark: listed apart in the source
[22] = test system: Trypanosoma brucei rhodesiense; experiment: as §2; assay type: functional; remark: listed apart in the source
[23] = test system: Trypanosoma brucei rhodesiense; experiment: as §2; assay type: functional; remark: listed apart in the source
[24] = test system: Trypanosoma brucei rhodesiense; experiment: as §2; assay type: functional; remark: listed apart in the source

Compound | IC50 [1] | CC50 [2] | selectivity ratio [3] | IC50 [4] | other results
O=P(O)(O)C(Nc1ccc(Br)cn1)P(=O)(O)O | 39.5 µM | 87 µM | 2 | 39.8 µM | –
O=P(O)(O)C(O)(CCc1cccnc1)P(=O)(O)O | 1.7 µM | > 804 µM | > 473 | 1.7 µM | –
CCCCCCCCCCC(O)(P(=O)(O)O)P(=O)(O)O | 8 µM | > 806 µM | > 101 | – | IC50 [5]: 7.94 µM
CCCCC(O)(P(=O)(O)O)P(=O)(O)O | – | > 1040 µM | > 10 | 100 µM | –
CCCCCC(O)(P(=O)(O)O)P(=O)(O)O | – | > 993 µM | > 16 | 63.1 µM | –
O=P(O)(O)C(O)(Cc1c[nH]cn1)P(=O)(O)O | – | 41 µM | 5 | 8.51 µM | –
CC(C)=CCC/C(C)=C/COP(=O)(O)OP(=O)(O)O.O=P(O)(O)C(O)(Cc1cccnc1)P(=O)(O)O | – | – | – | – | Inhibition [6]: 100%; IC50 [7]: 3.71 µM; Inhibition [8]: 0%; Inhibition [9]: 83.7%; Inhibition [10]: 100%; Inhibition [11]: 44.59%
CCCCCCCCCCCC(O)(P(=O)(O)O)P(=O)(O)O | 2 µM | 492 µM | 246 | – | IC50 [5]: 2 µM
Nc1ccc(CC(O)(P(=O)(O)O)P(=O)(O)O)cc1 | – | 218 µM | 5 | 39.8 µM | –
O=P(O)(O)C(O)(Cc1ccccn1)P(=O)(O)O | – | 13.9 µM | 63 | 0.219 µM | –
CCCC(O)(P(=O)(O)O)P(=O)(O)O | – | > 967 µM | > 11 | 91.2 µM | –
CCCCCCCCCC(O)(P(=O)(O)O)P(=O)(O)O | 20.5 µM | > 775 µM | > 38 | – | IC50 [5]: 20.4 µM
O=P(O)(O)C(Nc1ccc(Cl)cn1)P(=O)(O)O | 53.3 µM | > 992 µM | > 19 | 53.7 µM | –
Cc1cccnc1NC(P(=O)(O)O)P(=O)(O)O | 0.7 µM | 187 µM | 267 | 0.708 µM | –
CC(N)CC(O)(P(=O)(O)O)P(=O)(O)O (stereo unspecified) | 7.8 µM | 977 µM | 125 | 7.76 µM | –
O=P(O)(O)C(O)(CSc1ccncc1)P(=O)(O)O | – | > 746 µM | > 38 | 20 µM | –
Cc1ccnc(NC(P(=O)(O)O)P(=O)(O)O)c1 | 0.61 µM | 127 µM | 208 | 0.617 µM | –
O=P(O)(O)C(O)(Cc1ccccc1)P(=O)(O)O | – | > 931 µM | > 44 | 21.4 µM | –
CC(C)=CCC/C(C)=C/CC/C(C)=C/CO.O=P(O)(O)C(O)(Cc1cccnc1)P(=O)(O)O | – | – | – | – | IC50 [12]: > 83.5 µM; Inhibition [13]: 0%
CC(C)=CCC/C(C)=C/CC/C(C)=C/COP(=O)(O)OP(=O)(O)O.O=P(O)(O)C(O)(Cc1cccnc1)P(=O)(O)O | – | – | – | – | Inhibition [14]: 25.4%; IC50 [15]: 66.8 µM; Inhibition [16]: 0%; Inhibition [17]: 64.24%
O=P(O)(O)C(NC1CCCCC1)P(=O)(O)O [(CYCLOHEXYLAMINO)METHYLENEDIPHOSPHONIC ACID] | 20.9 µM | 271 µM | 13 | 20.9 µM | –
CCN(CC)C(P(=O)(O)O)P(=O)(O)O [(DIETHYLAMINO)METHYLENEDIPHOSPHONIC ACID] | 34.4 µM | 809 µM | 24 | 34.7 µM | –
CC(C)CCNC(P(=O)(O)O)P(=O)(O)O [(ISOPENTYLAMINO)METHYLENEDIPHOSPHONIC ACID] | 102 µM | > 1150 µM | > 11 | 102 µM | –
CCCCCCCCNC(P(=O)(O)O)P(=O)(O)O [(OCTYLAMINO)METHYLENEDIPHOSPHONIC ACID] | 1.7 µM | 66.8 µM | 39 | – | IC50 [5]: 1.7 µM
CCCCCNC(P(=O)(O)O)P(=O)(O)O [(PENTYLAMINO)METHYLENEDIPHOSPHONIC ACID] | 50.6 µM | > 1150 µM | > 23 | 50.1 µM | –
CCCCCN(C)CCC(O)(P(=O)(O)O)P(=O)(O)O [IBANDRONIC ACID] | 0.96 µM | 10.1 µM | 10 | 0.955 µM | –
NCCCCCC(O)(P(=O)(O)O)P(=O)(O)O [NERIDRONIC ACID] | – | 680 µM | 21 | – | IC50 [5]: 31.6 µM
CN(C)CCC(O)(P(=O)(O)O)P(=O)(O)O [OLPADRONIC ACID] | – | > 1050 µM | > 195 | 5.37 µM | –
NCCC(O)(P(=O)(O)O)P(=O)(O)O [PAMIDRONIC ACID] | > 100 µM | 156 µM | < 2 | – | IC50 [5]: > 100 µM
O=P(O)(O)C(O)(Cc1cccnc1)P(=O)(O)O [RISEDRONIC ACID] | – | 249 µM | 29 | 8.51 µM | IC50 [18]: 4.12 µM; Inhibition [19]: 86.49%; Inhibition [20]: 100%; Inhibition [21]: 0%; Inhibition [22]: 23.49%; Inhibition [23]: 19.3%; Inhibition [24]: 100%
